High-throughput results: PubChem BioAssay, several laboratories
Shown are actives, neighbours in structure and some others; about 2.3% of the full set was active somewhere.
T cell HTS: T cell immune modulation candidate. 2C CD8+ T cell-vesicle binding, flow cytometry; stronger effect = lower value. response (vesicle binding), % at 7 µM. 330,000 compounds, 0.068% hits;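 active means response, share of CD8 T cells binding vesicles, and their 90th percentile fluorescence all below set limits, cut at about 80% in these data, passing the limit was not always enough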;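 further: values below 100% mean blocked vesicle binding to the CD8+ T cells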
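incubation = binding step 1.5 h, 37 °C, antibody labelling 20 min, ice | test system = 2C mouse CD8+ T cells | read-out basis = percent CD8+ FL2 mean versus row control | controls = Peptide-free naked vesicles (low) and QL9 vesicles with 0.7% DMSO vehicle (high) | detection = flow cytometry of vesicle-bound cells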
CHT allo act: human CHT allosteric activation. Q9GZV3. CHT-expressing cells, membrane potential dye, choline EC20; stronger effect = higher value; LV-AA mutant CHT in HEK293 cells. B-score at 10 µM. 310,000 compounds, 0.49% hits. AID 488977;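 active means initial fluorescence not abnormally high and integrated response B-score, plate-corrected, over 3 SD above library mean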
DSG3 Ab inh: inhibitors of pemphigus antibody binding to human desmoglein-3 | P32926 | DSG3-coupled beads, scFv-anti-DSG3-GFP binding, flow cytometry; stronger effect = lower value | binding (percent of control), % at 10 µM | 310,000 compounds, 0.48% hits | AID 588358;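 active means binding more than 3 SD below its plate's average and above zero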
CHT block: human CHT choline transport inhibition. 310,000 compounds, 0.86% hits. Q9GZV3. B-score at 10 µM. CHT-expressing cells, membrane potential dye, choline response; stronger effect = lower value. AID 488975;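 active means B-score over 3 SD under the library average, and starting fluorescence ratio not unusually high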;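 further: choline stimulus applied at its EC90 after an EC20 pre-addition; B-score computed on integrated fluorescence ratio after choline addition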
GPR7 antag: antagonists of human GPR7 (neuropeptides B/W receptor 1); inhibition, % at 4.4 µM; GPR7-expressing cells, fluorescence antagonist assay; P48145; 290,000 compounds, 1.1% hits; AID 1861; in the data active means inhibition above about 16%, passing the limit was not always enough;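 further: cells stimulated with the agonist NPW; 0% = agonist with vehicle and 100% = vehicle without agonist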
Target sequence (P48145 whole entry, looked up): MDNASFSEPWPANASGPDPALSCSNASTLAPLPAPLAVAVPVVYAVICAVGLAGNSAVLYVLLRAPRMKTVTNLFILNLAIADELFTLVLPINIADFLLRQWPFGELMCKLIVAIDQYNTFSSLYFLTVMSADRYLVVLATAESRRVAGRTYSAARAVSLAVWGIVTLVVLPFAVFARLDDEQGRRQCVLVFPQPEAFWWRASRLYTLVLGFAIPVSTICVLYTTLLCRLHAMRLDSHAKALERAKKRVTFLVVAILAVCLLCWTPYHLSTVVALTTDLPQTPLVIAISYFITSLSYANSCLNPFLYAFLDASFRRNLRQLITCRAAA
pCIP destab: compounds decreasing mouse p/CIP protein stability; Q05BA5; F442A p/CIP-EGFP cells, EGFP fluorescence, 16 h; decrease of EGFP signal, % at 10 µM; 290,000 compounds, 0.01% hits;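 active means EGFP signal decrease of at least 30% at 10 µM or well 3 SD below plate mean, unless failing retest; inactive means the rest, including hits failing retest or dose response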
* marks the source's active call; other numbers are inactive results.

What do the screens show for `O=c1cc(CSc2nnc(-c3cccs3)n2Cc2ccccc2)nc2sc3ccccc3n12`?
T cell HTS: 179; CHT allo act: inactive; DSG3 Ab inh: 96; CHT block: inactive; GPR7 antag: 30*; pCIP destab: -28

How did CCOC(=O)C1CCN(C(=O)c2cccc(S(=O)(=O)N3CCCc4ccccc43)c2)CC1 do in these assays?
DSG3 Ab inh: 100

How did O=C(COc1ccccc1C(=O)O)Nc1cccc2ccccc12 do in these assays?
T cell HTS: 470

How did O=C(Nc1cccc(Cl)c1)NC1(C(=O)NCc2cccs2)CCCCC1 do in these assays?
T cell HTS: 727; CHT allo act: inactive; DSG3 Ab inh: 119; CHT block: inactive; GPR7 antag: -17; pCIP destab: -7

Results for CCCCn1nc(C(=O)N(C)Cc2nc3ccccc3c(=O)[nH]2)c2ccccc2c1=O ?
DSG3 Ab inh: 94

How did c1ccc(COc2ccc(OCCN3CCCCC3)cc2)cc1 do in these assays?
T cell HTS: 81*; CHT allo act: inactive; DSG3 Ab inh: 124; CHT block: inactive; GPR7 antag: -1; pCIP destab: -27

What do the screens show for `Cc1cccc(NC(=O)CSCC(=O)Nc2ccc(S(=O)(=O)N3CCCCC3)cc2)c1`?
DSG3 Ab inh: 99

Results for COc1ccc(NC(=O)CNCc2cccs2)c(OC)c1 ?
DSG3 Ab inh: 92

Results for O=C(COn1nnc2ccc(Cl)cc21)NC12CC3CC(CC(C3)C1)C2 ?
T cell HTS: 200; CHT allo act: inactive; DSG3 Ab inh: 86*; CHT block: inactive; GPR7 antag: 6; pCIP destab: -8

What do the screens show for `COC(=O)c1ccc(NS(=O)(=O)c2ccc3c(c2)oc(=O)n3C)cc1`?
T cell HTS: 346; CHT allo act: inactive; DSG3 Ab inh: 92*; CHT block: inactive; pCIP destab: -2

What do the screens show for `O=C1c2ccccc2CCC12OC2c1ccc([N+](=O)[O-])cc1` (centres undefined)?
DSG3 Ab inh: 100

Results for CC(C)[C@H](NC(=O)c1ccco1)C(=O)Nc1ccc(N2CCCCCC2)cc1 ?
DSG3 Ab inh: 100

Results for O=C(COc1ccccc1)Nc1cc(Cl)ccc1Cl ?
T cell HTS: 382; CHT allo act: inactive; DSG3 Ab inh: 80*; CHT block: inactive; GPR7 antag: -9; pCIP destab: -2

Results for O=C(/C=C/c1ccco1)NC(=S)NNC(=O)c1ccco1 ?
T cell HTS: 158; CHT allo act: inactive; DSG3 Ab inh: 60*; CHT block: inactive; GPR7 antag: -16; pCIP destab: 10

Results for Cc1cc2ccccc2n1CCNC(=O)c1ccc(S(=O)(=O)N2CCOCC2)cc1 ?
T cell HTS: 844; CHT allo act: inactive; DSG3 Ab inh: 83*; CHT block: inactive; GPR7 antag: -3; pCIP destab: 5

How did COc1ccc2cc(C[C@@H]3CC[C@@H](CNC(N)=O)O3)ccc2c1 do in these assays?
DSG3 Ab inh: 99

How did CCCc1cc(=O)[nH]c(SCC(=O)N2CCN(S(=O)(=O)c3ccccc3)CC2)n1 do in these assays?
T cell HTS: 112; CHT allo act: inactive; DSG3 Ab inh: 98; CHT block: inactive; GPR7 antag: -2; pCIP destab: -6

How did C[C@H](CO)N1C[C@H](C)[C@H](CN(C)Cc2cccc(F)c2)Oc2ncc(Br)cc2C1=O do in these assays?
DSG3 Ab inh: 104

What do the screens show for `CCCS(=O)(=O)Nc1ccc(Nc2c3ccccc3nc3ccccc23)c(OC)c1`?
DSG3 Ab inh: 97

How did O=C(Nc1ccc(S(=O)(=O)N2CCOCC2)cc1)c1cc(-c2cc(Cl)ccc2O)n[nH]1 do in these assays?
T cell HTS: 758; CHT allo act: inactive; DSG3 Ab inh: 113; CHT block: inactive; GPR7 antag: 20*; pCIP destab: -3

Results for COc1ccc(NC(=O)Nc2ccc3c(c2)C(=O)N([C@H](C)CO)C[C@@H](C)[C@@H](CN(C)C(=O)C2CCCCC2)OCCCC[C@H](C)O3)cc1 ?
DSG3 Ab inh: 98

How did CCCCCCCCCCCn1nnnc1N do in these assays?
DSG3 Ab inh: 85

What do the screens show for `N#C/C(=C/c1cn(CC(=O)O)c2ccccc12)C(=O)NCc1ccccc1`?
T cell HTS: 177; CHT allo act: inactive; DSG3 Ab inh: 108; CHT block: inactive; GPR7 antag: 10; pCIP destab: 75*

How did O=C(Nc1nnc(C23CC4CC(CC(C4)C2)C3)s1)c1ccco1 do in these assays?
T cell HTS: 0; CHT allo act: inactive; DSG3 Ab inh: 71*; CHT block: inactive; GPR7 antag: -7; pCIP destab: -16

What do the screens show for `CCc1cccc(NC(=O)COC(=O)CSc2ccc(C)cc2)c1`?
DSG3 Ab inh: 101

Results for O=C1C(=O)N(Cc2ccccc2)C(=O)N1CCN1C(=O)c2ccccc2C1=O ?
T cell HTS: 375; CHT allo act: inactive; DSG3 Ab inh: 100; CHT block: inactive; GPR7 antag: 19*; pCIP destab: -2

Results for CC(C)(CNC(=O)c1cc2c(s1)CCCC2)N1CCOCC1 ?
T cell HTS: 68*; CHT allo act: inactive; DSG3 Ab inh: 101; CHT block: inactive

How did CCOc1ccc(-c2nc3scc(-c4cccs4)c3c(=O)[nH]2)cc1 do in these assays?
T cell HTS: 53; CHT allo act: inactive; DSG3 Ab inh: 71*; CHT block: inactive; GPR7 antag: -2; pCIP destab: -8

What do the screens show for `Cc1c(NC(=O)CN2c3ccccc3CC2C)c(=O)n(-c2ccccc2)n1C` (centres undefined)?
T cell HTS: 220; CHT allo act: inactive; DSG3 Ab inh: 103*; CHT block: inactive; GPR7 antag: -6; pCIP destab: 14

What do the screens show for `Cc1ccc(-c2cn3cccnc3n2)cc1NC(=O)c1ccc(Br)o1`?
T cell HTS: 152; CHT allo act: inactive; DSG3 Ab inh: 81*; CHT block: inactive; GPR7 antag: -4; pCIP destab: 1

How did CN(C(=O)c1cccc(NC(=O)Cc2ccc(NC(=O)C3CCCN(C(=O)C4CCCC4)C3)cc2)c1)C1CC1 (centres undefined) do in these assays?
DSG3 Ab inh: 97
